# Data: ChEMBL document CHEMBL1137350, “Discovery of a new class of macrocyclic antagonists to the human motilin receptor” (J Med Chem, 2006)
# Key:
# Motilin receptor [1] = target: T1, Motilin receptor (Homo sapiens, UniProt O43193); assay: Displacement of [125I]motilin from human MOTR
# Outline: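 Competition binding on isolated membranes expressing human motilin receptor, with radioiodinated porcine motilin ([125I]-motilin) as tracer. 11-point concentration curves gave Ki, with a top test concentration of 10 µM. Compounds came from 10 mM DMSO stocks stored at -60 °C.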
# Motilin receptor [2] = target: T1, Motilin receptor; assay: Activity at human MOTR expressed in CHO cells assessed as inhibition of motilin-induced calcium release upto 10 uM; format: functional, cell-based; conditions: filed as antagonist
# Outline: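 Aequorin luminescence assay on whole CHO cells expressing cloned human motilin receptor, measuring inhibition of motilin-induced Ca2+ release. Agonist activity was also checked at concentrations up to 10 µM. Compounds were TFA salts held as 10 mM DMSO stocks at -60 °C.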
# T1 sequence (O43193 whole entry): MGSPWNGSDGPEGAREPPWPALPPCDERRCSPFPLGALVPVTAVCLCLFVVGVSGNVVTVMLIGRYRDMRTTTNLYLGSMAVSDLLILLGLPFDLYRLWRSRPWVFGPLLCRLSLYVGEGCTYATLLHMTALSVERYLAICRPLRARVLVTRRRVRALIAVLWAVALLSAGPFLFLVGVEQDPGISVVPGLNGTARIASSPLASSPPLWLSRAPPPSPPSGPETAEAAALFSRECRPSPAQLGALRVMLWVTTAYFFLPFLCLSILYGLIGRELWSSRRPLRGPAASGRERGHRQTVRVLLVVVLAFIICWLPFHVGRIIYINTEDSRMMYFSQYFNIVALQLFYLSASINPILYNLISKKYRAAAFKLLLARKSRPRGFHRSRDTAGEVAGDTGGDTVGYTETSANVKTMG
Compound,Ki (Motilin receptor [1]) [nM],Activity (Motilin receptor [2])
CC(C)[C@H]1NC(=O)[C@@H](Cc2ccc(O)cc2)NCCOc2ccccc2/C=C/CNC(=O)[C@H](CC(=O)O)NC1=O,2550,Antagonist
CCC[C@@H]1NC(=O)[C@@H](C(C)C)NC(=O)[C@@H](Cc2ccc(O)cc2)NCCCc2ccccc2CCNC1=O,> 10000,Antagonist
CC(C)C[C@H]1C(=O)NCCCc2ccccc2OCCN[C@H](Cc2ccc(O)cc2)C(=O)N[C@H](C(C)C)C(=O)N1C,222,Antagonist
CCC[C@@H]1NC(=O)[C@@H](Cc2ccccc2)NC(=O)[C@@H](Cc2ccc(O)cc2)NCCOc2ccccc2/C=C/CNC1=O,1520,Antagonist
CCC[C@@H]1NC(=O)[C@@H](C(C)C)NC(=O)[C@@H](CCCCN)NCCOc2ccccc2/C=C/CNC1=O,> 10000,Antagonist
CCC[C@@H]1NC(=O)[C@@H](C(C)C)NC(=O)[C@@H](Cc2ccc(O)cc2)NCCCCCCCCNC1=O,1200,Antagonist
CCC[C@@H]1NC(=O)[C@@H](C(C)C)NC(=O)[C@@H](Cc2ccccc2)NCCOc2ccccc2/C=C/CNC1=O,78,Antagonist
CCC[C@@H]1NC(=O)[C@@H](C(C)C)NC(=O)[C@@H](Cc2ccc(O)cc2)NCCc2ccccc2CCCNC1=O,> 10000,Antagonist
CCC[C@@H]1NC(=O)[C@@H](C(C)C)NC(=O)[C@@H](CCC(=O)O)NCCOc2ccccc2/C=C/CNC1=O,> 10000,Antagonist
CC(C)[C@H]1NC(=O)[C@@H](Cc2ccc(O)cc2)NCCOc2ccccc2/C=C/CNC(=O)[C@H](Cc2ccccc2)NC1=O,185,Antagonist
CCC[C@@H]1NC(=O)[C@@H](C(C)C)NC(=O)[C@@H](Cc2cccc3ccccc23)NCCOc2ccccc2CCCNC1=O,8.3,Antagonist
CCC[C@@H]1NC(=O)[C@@H](C(C)C)NC(=O)[C@@H](Cc2ccc(O)cc2)N(C)CCOc2ccccc2CCCNC1=O,2780,Antagonist
CCC[C@@H]1NC(=O)[C@@H](C(C)C)NC(=O)[C@@H](C(C)C)NCCOc2ccccc2/C=C/CNC1=O,3570,Antagonist
CC(C)[C@H]1NC(=O)[C@@H](Cc2ccc(O)cc2)NCCOc2ccccc2/C=C/CNC(=O)[C@H](CCCCN)NC1=O,664,Antagonist
CCC[C@@H]1NC(=O)[C@@H](CO)NC(=O)[C@@H](Cc2ccc(O)cc2)NCCOc2ccccc2/C=C/CNC1=O,> 10000,Antagonist
CCC[C@@H]1NC(=O)[C@@H](C(C)C)N(C)C(=O)[C@@H](Cc2ccc(O)cc2)NCCOc2ccccc2CCCNC1=O,> 10000,Antagonist
CCC[C@@H]1NC(=O)[C@@H](C(C)C)NC(=O)[C@@H](Cc2ccc(O)cc2)NCCCc2ccccc2/C=C/CNC1=O,> 10000,Antagonist
CCC[C@@H]1NC(=O)[C@@H](C(C)C)NC(=O)[C@@H](c2ccccc2)NCCOc2ccccc2CCCNC1=O,> 10000,Antagonist
CCC[C@H](NC(=O)[C@H](NC(=O)[C@H](N)Cc1ccc(O)cc1)C(C)C)C(N)=O,> 10000,Antagonist
CC[C@H](C)[C@H](NC(=O)[C@@H]1CCCN1C(=O)[C@@H](NC(=O)[C@@H](N)Cc1ccccc1)C(C)C)C(=O)N[C@@H](Cc1ccccc1)C(=O)N[C@H](C(=O)N[C@@H](Cc1ccc(O)cc1)C(=O)NCC(=O)N[C@@H](CCC(=O)O)C(=O)N[C@@H](CC(C)C)C(=O)N[C@@H](CCC(N)=O)C(=O)N[C@@H](CCCNC(=N)N)C(=O)N[C@@H](CCSC)C(=O)N[C@@H](CCC(N)=O)C(=O)N[C@@H](CCC(=O)O)C(=O)N[C@@H](CCCCN)C(=O)N[C@@H](CCC(=O)O)C(=O)N[C@@H](CCCNC(=N)N)C(=O)N[C@@H](CC(N)=O)C(=O)N[C@@H](CCCCN)C(=O)NCC(=O)N[C@@H](CCC(N)=O)C(=O)O)[C@@H](C)O [MOTILIN],0.36,
